# Measurements from ChEMBL document CHEMBL1147244, “Constituents of the Vietnamese medicinal plant Streptocaulon juventas and their antiproliferative activity against the human HT-1080 fibrosarcoma cell line” (J Nat Prod, 2003).
# System: HT-1080
# Experiment: Antiproliferative activity against human HT1080 cells after 72 hrs by MTT assay
# Format: functional, cell-based
# Settings: HT-1080, 72 h
# Method in brief: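 HT-1080 fibrosarcoma cells were grown in EME medium with 10% heat-inactivated FCS and 2 mM glutamine at 37 °C, 5% CO2. Cells were seeded at 2 × 10³ per well and left 24 h to attach. Samples were dissolved in DMSO/PBS, with final DMSO below 0.25%, and added at varying concentrations. After 2 h with MTT, formazan was extracted in DMSO and read at 550 nm. IC50 was taken from the mean of four wells.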
row,SMILES,IC50 [nM]
1,C[C@H]1O[C@@H](O[C@H]2CC[C@]3(C)[C@H]4CC[C@]5(C)[C@@H](C6=CC(=O)OC6)CC[C@]5(O)[C@@H]4CC[C@]3(O)C2)C[C@@H](O)[C@@H]1O,93
2,C[C@]12CC[C@H](O[C@@H]3O[C@H](CO)[C@@H](O)[C@H](O)[C@H]3O)C[C@@]1(O)CC[C@@H]1[C@@H]2CC[C@]2(C)[C@@H](C3=CC(=O)OC3)CC[C@]12O [PERIPLOGENIN GLUCOSIDE],160
3,COc1cccc2c1C(=O)c1c(O)c3c(c(O)c1C2=O)C[C@@](O)(C(=O)CO)C[C@@H]3O[C@H]1C[C@H](N)[C@H](O)[C@H](C)O1 [DOXORUBICIN],59
4,CC(=O)O[C@@H]1C[C@H](O[C@H]2CC[C@@]3(C)[C@H](CC[C@@H]4[C@@H]3CC[C@]3(C)[C@@H](C5=CC(=O)OC5)CC[C@]43O)C2)O[C@H](C)[C@H]1O[C@@H]1O[C@H](CO[C@@H]2O[C@H](CO)[C@@H](O)[C@H](O)[C@H]2O)[C@@H](O)[C@H](O)[C@H]1O,590
5,CO[C@@H]1[C@@H](O)[C@H](O[C@@H]2[C@@H](C)O[C@@H](O[C@H]3CC[C@@]4(C)[C@H](CC[C@@H]5[C@@H]4CC[C@]4(C)[C@@H](C6=CC(=O)OC6)CC[C@]54O)C3)C[C@H]2OC)O[C@H](C)[C@H]1O[C@@H]1O[C@H](CO[C@@H]2O[C@H](CO)[C@@H](O)[C@H](O)[C@H]2O)[C@@H](O)[C@H](O)[C@H]1O,220
6,CO[C@@H]1C[C@H](O[C@H]2CC[C@@]3(C)[C@H](CC[C@@H]4[C@@H]3CC[C@]3(C)[C@@H](C5=CC(=O)OC5)CC[C@]43O)C2)O[C@H](C)[C@H]1O[C@@H]1O[C@H](CO[C@@H]2O[C@H](CO)[C@@H](O)[C@H](O)[C@H]2O)[C@@H](O)[C@H](O)[C@H]1O [ECHUJIN],55
7,CO[C@@H]1C[C@H](O[C@H]2CC[C@]3(C)[C@H]4CC[C@]5(C)[C@@H](C6=CC(=O)OC6)CC[C@]5(O)[C@@H]4CC[C@]3(O)C2)O[C@H](C)[C@H]1O [PERIPLOCYMARIN],96
8,CO[C@@H]1[C@@H](O)[C@H](O[C@H]2CC[C@]3(C)[C@H]4CC[C@]5(C)[C@@H](C6=CC(=O)OC6)CC[C@]5(O)[C@@H]4CC[C@]3(O)C2)O[C@H](C)[C@H]1O[C@@H]1O[C@H](CO)[C@@H](O)[C@H](O)[C@H]1O,670
9,C[C@H]1O[C@@H](O[C@@H]2C[C@H]3CC[C@@H]4[C@H](CC[C@]5(C)[C@@H](C6=CC(=O)OC6)CC[C@]45O)[C@@]3(C)[C@H](O)C2)C[C@@H](O)[C@@H]1O,1100
10,C[C@]12CC[C@H](O)C[C@@]1(O)CC[C@@H]1[C@@H]2CC[C@]2(C)[C@@H](C3=CC(=O)OC3)CC[C@]12O [PERIPLOGENIN],810
11,C[C@H]1O[C@@H](O[C@H]2CC[C@@]3(C)[C@H](CC[C@@H]4[C@@H]3CC[C@]3(C)[C@@H](C5=CC(=O)OC5)CC[C@]43O)C2)C[C@@H](O)[C@@H]1O[C@@H]1O[C@H](CO[C@@H]2O[C@H](CO)[C@@H](O)[C@H](O)[C@H]2O)[C@@H](O)[C@H](O)[C@H]1O,54
12,C[C@]12CC[C@H](O[C@@H]3O[C@H](CO[C@@H]4O[C@H](CO)[C@@H](O)[C@H](O)[C@H]4O)[C@@H](O)[C@H](O)[C@H]3O)C[C@H]1CC[C@@H]1[C@@H]2CC[C@]2(C)[C@@H](C3=CC(=O)OC3)CC[C@]12O [DIGITOXIGENIN GENTIOBIOSIDE],1600
13,O=c1[nH]cc(F)c(=O)[nH]1 [FLUOROURACIL],3700
14,CC(=O)O[C@H]1C[C@]2(O)[C@@H]3CC[C@@H]4C[C@@H](O[C@H]5C[C@@H](O)[C@H](O[C@@H]6O[C@H](CO)[C@@H](O)[C@H](O)[C@H]6O)[C@@H](C)O5)CC[C@]4(C)[C@H]3CC[C@]2(C)[C@H]1C1=CC(=O)OC1 [SUBALPINOSIDE],180
15,C[C@H]1O[C@@H](O[C@H]2CC[C@]3(C)[C@H]4CC[C@]5(C)[C@@H](C6=CC(=O)OC6)CC[C@]5(O)[C@@H]4CC[C@]3(O)C2)C[C@@H](O)[C@@H]1O[C@@H]1O[C@H](CO)[C@@H](O)[C@H](O)[C@H]1O [CORCHORUSOSIDE C],92
16,C[C@]12CC[C@H](O)C[C@H]1CC[C@@H]1[C@@H]2CC[C@]2(C)[C@@H](C3=CC(=O)OC3)CC[C@]12O [DIGITOXIGENIN],1500
17,C[C@]12CC[C@H](O[C@@H]3O[C@H](CO)[C@@H](O)[C@H](O)[C@H]3O[C@@H]3O[C@H](CO)[C@@H](O)[C@H](O)[C@H]3O)C[C@H]1CC[C@@H]1[C@@H]2CC[C@]2(C)[C@@H](C3=CC(=O)OC3)CC[C@]12O [DIGITOXIGENIN SOPHOROSIDE],460
18,C[C@]12[C@H](CC[C@@H]3[C@@H]1CC[C@]1(C)[C@@H](C4=CC(=O)OC4)CC[C@]31O)C[C@@H](O)C[C@H]2O [ACOVENOSIGENIN A],1200
